This is an account of results in ChEMBL document CHEMBL5046217, “Discovery of New Imidazo[2,1-b]thiazole Derivatives as Potent Pan-RAF Inhibitors with Promising In Vitro and In Vivo Anti-melanoma Activity” (J Med Chem, 2021).

Series [1] relates to MDA-MB-435. Nature of the series: Antiproliferative activity against human MDA-MB-435 cells assessed as total growth inhibition measured after 48 hrs by SRB assay. The note with it: MDA-MB-435, 48 h. On the technique in general: Sulforhodamine B stains cellular protein and so reports cell mass.
For series [2], the system named is Malme-3M. Nature of the series: Antiproliferative activity against human Malme-3M cells assessed as total growth inhibition measured after 48 hrs by SRB assay.
The test system of series [3] is Panel melanoma (Carcinoma cell lines). The series can be described thus: cells. The note with it: Homo sapiens, 48 h, read-out: INH.
Series [4] concerns Panel breast (Carcinoma cell lines). Nature of the series: Antiproliferative activity against human Panel breast (Carcinoma cell lines) assessed as cell growth inhibition measured after 48 hrs by SRB assay.
The subject of series [5] is SK-MEL-5. Nature of the series: Antiproliferative activity against human SK-MEL-5 cells assessed as cell growth inhibition measured after 48 hrs by SRB assay. The note with it: SK-MEL-5, 48 h.
Series [6] concerns M14. Nature of the series: Antiproliferative activity against human M14 cells assessed as total growth inhibition measured after 48 hrs by SRB assay. The note with it: M14, 48 h.
Series [7] has as its system Panel melanoma (Carcinoma cell lines). Nature of the series: Antiproliferative activity against human Panel melanoma (Carcinoma cell lines) assessed as cell growth inhibition measured after 48 hrs by SRB assay.
In series [8] the test system is Panel ovarian (Carcinoma cell lines). Nature of the series: Antiproliferative activity against human Panel ovarian (Carcinoma cell lines) assessed as cell growth inhibition measured after 48 hrs by SRB assay.
In series [9] the test system is LOX IMVI. The series can be described thus: Antiproliferative activity against human LOX IMVI cells assessed as total growth inhibition measured after 48 hrs by SRB assay.
A short description of the next series: in vitro. The note with it: human, BJ cells and Malme-3M cells.
For series [10], the system named is SK-MEL-28. Nature of the series: Antiproliferative activity against human SK-MEL-28 cells assessed as cell growth inhibition measured after 48 hrs by SRB assay. The note with it: SK-MEL-28, 48 h.
The subject of series [11] is LOX IMVI. The series can be described thus: Antiproliferative activity against human LOX IMVI cells assessed as cell growth inhibition measured after 48 hrs by SRB assay.
For series [12], the system named is UACC-62. The series can be described thus: Antiproliferative activity against human UACC-62 cells assessed as cell growth inhibition measured after 48 hrs by SRB assay. The note with it: UACC-62, 48 h.
Series [13] in a line: Cytotoxicity against human L132 cells assessed as cell growth inhibition incubated for 48 hrs by MTT assay. The format is toxicity, cell-based. On the technique in general: Tetrazolium dyes change colour on reduction, which living cells bring about.
Series [14] concerns SK-MEL-2. Nature of the series: Antiproliferative activity against human SK-MEL-2 cells assessed as cell growth inhibition measured after 48 hrs by SRB assay. The note with it: SK-MEL-2, 48 h.
In series [15] the test system is Panel renal (Carcinoma cell lines). Nature of the series: Antiproliferative activity against human Panel renal (Carcinoma cell lines) assessed as cell growth inhibition measured after 48 hrs by SRB assay.
The subject of series [16] is Panel leukemia (Carcinoma cell lines). The series can be described thus: Antiproliferative activity against human Panel leukemia (Carcinoma cell lines) assessed as cell growth inhibition measured after 48 hrs by SRB assay.
Series [17] relates to Panel colon (Carcinoma cell lines). Nature of the series: Antiproliferative activity against human Panel colon (Carcinoma cell lines) assessed as cell growth inhibition measured after 48 hrs by SRB assay.
The test system of series [18] is MDA-MB-435. Nature of the series: Antiproliferative activity against human MDA-MB-435 cells assessed as cell growth inhibition measured after 48 hrs by SRB assay. The note with it: MDA-MB-435, 48 h.
Series [19] relates to Panel leukemia (Carcinoma cell lines). The series can be described thus: cells. The note with it: Homo sapiens, 48 h, read-out: INH.
In series [20] the test system is SK-MEL-5. The series can be described thus: Antiproliferative activity against human SK-MEL-5 cells assessed as total growth inhibition measured after 48 hrs by SRB assay. The note with it: SK-MEL-5, 48 h.
Series [21] deals with SK-MEL-2. The series can be described thus: Antiproliferative activity against human SK-MEL-2 cells assessed as total growth inhibition measured after 48 hrs by SRB assay. The note with it: SK-MEL-2, 48 h.
Series [22] concerns UACC-257. Nature of the series: Antiproliferative activity against human UACC-257 cells assessed as total growth inhibition measured after 48 hrs by SRB assay. The note with it: UACC-257, 48 h.
The test system of series [23] is M14. The series can be described thus: Antiproliferative activity against human M14 cells assessed as cell growth inhibition measured after 48 hrs by SRB assay. The note with it: M14, 48 h.
The target in series [24] is RAF proto-oncogene serine/threonine-protein kinase (Homo sapiens, UniProt P04049). Nature of the series: Inhibition of human wild type CRAF using myelin basic protein as substrate in presence of [gamma-33P]ATP incubated for 40 mins by scintillation counting method.
Chain of RAF proto-oncogene serine/threonine-protein kinase (P04049 whole entry): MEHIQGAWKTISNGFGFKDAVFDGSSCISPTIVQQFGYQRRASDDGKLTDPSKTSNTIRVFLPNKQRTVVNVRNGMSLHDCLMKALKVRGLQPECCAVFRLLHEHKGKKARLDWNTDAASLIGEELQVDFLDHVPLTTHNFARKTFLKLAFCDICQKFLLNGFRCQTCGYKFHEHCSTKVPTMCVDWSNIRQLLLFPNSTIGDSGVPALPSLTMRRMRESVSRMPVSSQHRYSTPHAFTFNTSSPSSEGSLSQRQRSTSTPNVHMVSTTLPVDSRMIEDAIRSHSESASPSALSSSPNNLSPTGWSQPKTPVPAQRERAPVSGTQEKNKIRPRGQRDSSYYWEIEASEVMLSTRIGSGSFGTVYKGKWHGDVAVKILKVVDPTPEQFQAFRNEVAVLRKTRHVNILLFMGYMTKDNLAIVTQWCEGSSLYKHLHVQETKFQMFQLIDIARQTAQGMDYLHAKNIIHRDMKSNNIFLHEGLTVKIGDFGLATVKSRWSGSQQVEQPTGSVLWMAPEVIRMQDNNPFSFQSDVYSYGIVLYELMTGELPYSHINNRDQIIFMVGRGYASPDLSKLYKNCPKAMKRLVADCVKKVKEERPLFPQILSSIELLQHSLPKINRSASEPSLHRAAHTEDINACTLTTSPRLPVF
The subject of series [25] is UACC-257. The series can be described thus: Antiproliferative activity against human UACC-257 cells assessed as cell growth inhibition measured after 48 hrs by SRB assay. The note with it: UACC-257, 48 h.
A short description of series [26]: Cytotoxicity against human BJ cells assessed as cell growth inhibition incubated for 48 hrs by MTT assay. The format is toxicity, cell-based. The gist of the method: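 BJ1 normal skin fibroblasts were seeded at 10 × 10³ cells/well with compound in triplicate wells and grown in DMEM-F12 at 37 °C, 5% CO₂, across an eight-point dilution series. Growth inhibition was calculated as (1 − T/C) × 100, and IC50 was taken from the dose–response curve.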

Series [27] deals with Panel CNS (Carcinoma cell lines). The series can be described thus: Antiproliferative activity against human Panel CNS (Carcinoma cell lines) assessed as cell growth inhibition measured after 48 hrs by SRB assay.
In series [28] the test system is Panel colon (Carcinoma cell lines). Nature of the series: cells. The note with it: Homo sapiens, 48 h, read-out: INH.
The test system of series [29] is Panel ovarian (Carcinoma cell lines). Nature of the series: cells. The note with it: Homo sapiens, 48 h, read-out: INH.
Series [30] has as its system Panel prostate (Carcinoma cell lines). Nature of the series: Antiproliferative activity against human Panel prostate (Carcinoma cell lines) assessed as cell growth inhibition measured after 48 hrs by SRB assay.
Series [31] relates to SK-MEL-28. The series can be described thus: Antiproliferative activity against human SK-MEL-28 cells assessed as total growth inhibition measured after 48 hrs by SRB assay. The note with it: SK-MEL-28, 48 h.
In series [32] the test system is UACC-62. The series can be described thus: Antiproliferative activity against human UACC-62 cells assessed as total growth inhibition measured after 48 hrs by SRB assay. The note with it: UACC-62, 48 h.
The test system of a further series is NSCLC. Nature of the series: Antiproliferative activity against human NSCLC cell line assessed as cell growth inhibition measured after 48 hrs by SRB assay.
Series [33] deals with Malme-3M. Nature of the series: Antiproliferative activity against human Malme-3M cells assessed as cell growth inhibition measured after 48 hrs by SRB assay.
The subject of series [34] is A-375. Nature of the series: Inhibition of Pan-Raf in human A-375 cells assessed as reduction in ERK phosphorylation at 5 uM measured after 24 hrs by immunoblot assay. The format is cell-based. The gist of the method:
(§1)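 A375 cells were treated for 24 h, including at 5 μM alongside vemurafenib. Cells were lysed in RIPA buffer with phosphatase and protease inhibitors, separated by SDS-PAGE and blotted to PVDF. Blots were probed for phospho-MEK1/2, phospho-ERK1/2, total MEK and total ERK, with chemiluminescent detection.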
(In general: In western blotting, separated proteins are transferred to a membrane and probed.)

The test system of series [35] is A-375. The series can be described thus: Inhibition of Pan-Raf in human A-375 cells assessed as reduction in MEK phosphorylation at 5 uM measured after 24 hrs by immunoblot assay. The format is cell-based. The gist of the method: as §1
Series [36] can be described thus: Stability in rat plasma assessed as parent compound remaining at 10 uM measured after 30 mins by LC-MS analysis. The format is ADME, cell-free. The note with it: read-out: Stability. The gist of the method:
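About 10 μM compound shaken in human or rat plasma at 37 °C for 30 and 120 min. Acetonitrile added, samples centrifuged at 4 °C, and remaining parent in the supernatant quantified by LC−MS. Procaine and diltiazem run as references.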

Calls of active or inactive are those of the source. The calls are words filed in the database; no cut-off is given here.

A word on the TGI: it is the concentration at which net growth stops. Broadly, the IC50 is the concentration at which inhibition is half-maximal. Take `COc1ccc(S(=O)(=O)NCCNc2nccc(-c3c(-c4ccccc4)nc4sccn34)n2)cc1`: the TGI in the series with MDA-MB-435 [1], with Malme-3M [2], in the series with M14 [6], in the series with LOX IMVI [9], in the series with SK-MEL-5 [20] and with SK-MEL-2 [21] was more than 100 µM in each case. Further, the TGI in the series on UACC-257 [22], in the series with SK-MEL-28 [31] and in the series with UACC-62 [32] was more than 100 µM throughout. For the same compound, the inhibition at 10 µM in series [3] was found to be 83.8%; in series [19] it was 81.3%; in series [28], 76.7%; in [29], 73.2%. For the same compound, the IC50 in [4] was 13.3 µM; in the series with SK-MEL-5 [5], 1.7 µM; in [7], 4.03 µM; in series [8], 3.57 µM; in the series on SK-MEL-28 [10] it was 5.7 µM; in the series with LOX IMVI [11] it was 3.9 µM. Moreover, the IC50 amounted to 1.1 µM in the series with UACC-62 [12]; 4.9 µM with SK-MEL-2 [14]; 3.7 µM in [15]; 2.99 µM in [16]; 2.19 µM in series [17]; 1.2 µM with MDA-MB-435 [18]. In addition, the IC50 with M14 [23] stood at 2.7 µM; in series [24], 0.172 µM; in the series on UACC-257 [25], 6.4 µM; in series [27], 6.46 µM; in series [30], 2.45 µM; with NSCLC, 5.42 µM. Besides, the IC50 in the series with Malme-3M [33] came out at 8.7 µM. For the same compound, the selectivity ratio in “in vitro” was found to be 6.4. Moreover, the figures for the half-maximal inhibitory concentration (IC50) at 48 h in [13] and in series [26] were 60.2 µM and 55.6 µM, respectively.

For `CCCS(=O)(=O)Nc1ccc(F)c(C(=O)c2c[nH]c3ncc(-c4ccc(Cl)cc4)cc23)c1F`, the inhibition result in the series on A-375 [34] and with A-375 [35] was “Active” throughout.

As for `CCN(CC)CCOC(=O)c1ccc(N)cc1` [PROCAINE], the remaining at 0.5 h, 10 µM in [36] is 84.9%.
